Measurements published in ChEMBL document CHEMBL1150419, “Structure-activity relationships of a peptide inhibitor of the human FcRn:human IgG interaction” (Bioorg Med Chem, 2008).

Target: IgG receptor FcRn large subunit p51 (Homo sapiens, UniProt P55899)
Assay: Inhibition of human IgG binding to soluble human FcRn by ELISA
Summary of the method: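 Biotinylated soluble human FcRn immobilized on neutravidin plates, incubated with hIgG (3 nM, constant) and peptide at varying concentrations for 2 h at 37 °C. After washing, bound hIgG detected with peroxidase-conjugated hIgG-specific Fab fragments.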

IgG receptor FcRn large subunit p51, sequence (P55899 whole entry): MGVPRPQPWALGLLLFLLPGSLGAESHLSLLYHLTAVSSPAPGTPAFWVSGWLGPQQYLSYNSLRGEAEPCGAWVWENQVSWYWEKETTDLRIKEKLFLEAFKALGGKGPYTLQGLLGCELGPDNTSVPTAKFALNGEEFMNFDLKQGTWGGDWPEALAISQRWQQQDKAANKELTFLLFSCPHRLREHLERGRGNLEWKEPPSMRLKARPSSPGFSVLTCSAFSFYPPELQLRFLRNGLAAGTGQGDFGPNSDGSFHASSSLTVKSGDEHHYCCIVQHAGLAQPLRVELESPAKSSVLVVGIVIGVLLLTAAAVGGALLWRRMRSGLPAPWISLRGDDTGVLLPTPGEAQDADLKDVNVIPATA

| SMILES | IC50 [µM] |
| --- | --- |
| CC(C)C[C@H](NC(=O)CNC(=O)CNC(=O)[C@H](Cc1ccccc1)NC(=O)[C@H](Cc1cnc[nH]1)N(C)C(=O)CNC(=O)[C@@H](NC(=O)[C@@H](NC(=O)[C@H](Cc1ccccc1)NC(=O)[C@@H](N)CCCN=C(N)N)C(C)(C)S)[C@@H](C)O)C(=O)N[C@@H](Cc1ccc(O)cc1)C(=O)N1CCC[C@H]1C(=O)N[C@@H](CS)C(=O)O | > 250 |
| CC(C)C[C@H](NC(=O)CNC(=O)CNC(=O)[C@H](Cc1ccccc1)NC(=O)[C@H](Cc1cnc[nH]1)NC(=O)CNC(=O)[C@@H](NC(=O)[C@@H](NC(=O)[C@H](Cc1ccccc1)NC(=O)[C@@H](N)CCCN=C(N)N)C(C)(C)S)[C@@H](C)O)C(=O)N[C@@H](Cc1ccc(O)cc1)C(=O)N1CCC[C@H]1C(=O)N[C@@H](CS)C(=O)O | 2 |
| CC[C@H](C)[C@@H](NC(=O)CNC(=O)[C@H](Cc1ccccc1)NC(=O)[C@H](Cc1cnc[nH]1)NC(=O)CNC(=O)[C@@H](NC(=O)[C@@H](NC(=O)[C@H](Cc1ccccc1)NC(=O)[C@H](CCCNC(=N)N)NC(=O)[C@@H](N)CCC(N)=O)C(C)(C)S)[C@@H](C)O)C(=O)N[C@@H](CC(C)C)C(=O)N[C@@H](Cc1ccc(O)cc1)C(=O)N1CCC[C@H]1C(=O)N[C@@H](CS)C(=O)N[C@@H](CC(N)=O)C(=O)NCC(=O)N1CCC[C@H]1C(=O)O | 18 |
| CC(C)C[C@@H](C(=O)N[C@@H](Cc1ccc(O)cc1)C(=O)N1CCC[C@H]1C(=O)N[C@@H](C)C(=O)O)N(C)C(=O)CN(C)C(=O)CNC(=O)[C@H](Cc1ccccc1)NC(=O)[C@H](Cc1cnc[nH]1)NC(=O)CNC(=O)[C@@H](NC(=O)[C@@H](NC(=O)[C@H](Cc1ccccc1)NC(=O)[C@@H](N)CCCNC(=N)N)C(C)C)[C@@H](C)O | 37 |
| CC(C)C[C@H](NC(=O)[C@@H](C)NC(=O)CNC(=O)[C@H](Cc1ccccc1)NC(=O)[C@H](Cc1cnc[nH]1)NC(=O)CNC(=O)[C@@H](NC(=O)[C@H](CS)NC(=O)[C@H](Cc1ccccc1)NC(=O)[C@H](CCCN=C(N)N)NC(=O)[C@@H](N)CCC(N)=O)[C@@H](C)O)C(=O)N[C@@H](Cc1ccc(O)cc1)C(=O)N1CCC[C@H]1C(=O)N[C@@H](CS)C(=O)N[C@@H](CC(N)=O)C(=O)NCC(=O)N1CCC[C@H]1C(=O)O | 57 |
| CC(C)C[C@H](NC(=O)CNC(=O)CNC(=O)[C@H](Cc1ccccc1)NC(=O)[C@H](Cc1cnc[nH]1)NC(=O)CNC(=O)[C@@H](NC(=O)[C@@H](NC(=O)[C@H](Cc1ccccc1)NC(=O)[C@H](CCCNC(=N)N)NC(=O)[C@@H](N)CCC(N)=O)C(C)(C)S)[C@@H](C)O)C(=O)N[C@@H](Cc1ccc(O)cc1)C(=O)N1CCC[C@H]1C(=O)N[C@@H](CCS)C(=O)N[C@@H](CC(N)=O)C(=O)NCC(=O)N1CCC[C@H]1C(=O)O | 2 |
| CC(C)C[C@H](NC(=O)CNC(=O)CNC(=O)[C@H](Cc1ccccc1)NC(=O)[C@H](Cc1cnc[nH]1)NC(=O)CNC(=O)[C@@H](NC(=O)[C@@H](NC(=O)[C@H](Cc1ccccc1)NC(=O)[C@H](CCCN=C(N)N)NC(=O)[C@@H](N)CCC(N)=O)C(C)(C)S)[C@@H](C)O)C(=O)N[C@@H](Cc1ccc(F)cc1)C(=O)N1CCC[C@H]1C(=O)N[C@@H](CS)C(=O)N[C@@H](CC(N)=O)C(=O)NCC(=O)N1CCC[C@H]1C(=O)O | 26 |
| CC(C)C[C@H](NC(=O)CNC(=O)[C@@H](Cc1cnc[nH]1)NC(=O)[C@H](Cc1ccccc1)NC(=O)[C@H](Cc1cnc[nH]1)NC(=O)CNC(=O)[C@@H](NC(=O)[C@@H](NC(=O)[C@H](Cc1ccccc1)NC(=O)[C@H](CCCNC(=N)N)NC(=O)[C@@H](N)CCC(N)=O)C(C)(C)S)[C@@H](C)O)C(=O)N[C@@H](Cc1ccc(O)cc1)C(=O)N1CCC[C@H]1C(=O)N[C@@H](CS)C(=O)N[C@@H](CC(N)=O)C(=O)NCC(=O)N1CCC[C@H]1C(=O)O | 3.6 |
| CC(C)C[C@@H](C(=O)N[C@@H](Cc1ccc(O)cc1)C(=O)N1CCC[C@H]1C(=O)N[C@@H](CS)C(=O)O)N(C)C(=O)CN(C)C(=O)CNC(=O)[C@H](Cc1ccccc1)NC(=O)[C@H](Cc1c[nH]nn1)NC(=O)CNC(=O)[C@@H](NC(=O)[C@@H](NC(=O)[C@H](Cc1ccccc1)NC(=O)[C@@H](N)CCCNC(=N)N)C(C)(C)S)[C@@H](C)O | 5.7 |
| CC(C)C[C@H](NC(=O)[C@H]1CCCN1C(=O)[C@@H](C)NC(=O)[C@H](Cc1ccccc1)NC(=O)[C@H](Cc1cnc[nH]1)NC(=O)CNC(=O)[C@@H](NC(=O)[C@@H](NC(=O)[C@H](Cc1ccccc1)NC(=O)[C@H](CCCN=C(N)N)NC(=O)[C@@H](N)CCC(N)=O)C(C)(C)S)[C@@H](C)O)C(=O)N[C@@H](Cc1ccc(O)cc1)C(=O)N1CCC[C@H]1C(=O)N[C@@H](CS)C(=O)N[C@@H](CC(N)=O)C(=O)NCC(=O)N1CCC[C@H]1C(=O)O | 3.7 |
| CC(C)C[C@H](NC(=O)CN(C)C(=O)CNC(=O)[C@H](Cc1ccccc1)NC(=O)[C@H](Cc1cnc[nH]1)NC(=O)CNC(=O)[C@@H](NC(=O)[C@@H](NC(=O)[C@H](Cc1ccccc1)NC(=O)[C@H](CCCN=C(N)N)NC(=O)[C@@H](N)CCC(N)=O)C(C)(C)S)[C@@H](C)O)C(=O)N[C@@H](Cc1ccc(O)cc1)C(=O)N1CCC[C@H]1C(=O)N[C@@H](CS)C(=O)N[C@@H](CC(N)=O)C(=O)NCC(=O)N1CCC[C@H]1C(=O)O | 0.9 |
| CC(C)C[C@@H](C(=O)N[C@@H](Cc1ccc(O)cc1)C(=O)N1CCC[C@H]1C(=O)N[C@@H](CS)C(N)=O)N(C)C(=O)CN(C)C(=O)CNC(=O)[C@H](Cc1ccccc1)NC(=O)[C@H](Cc1csc[n+]1C)NC(=O)CNC(=O)[C@@H](NC(=O)[C@@H](NC(=O)[C@H](Cc1ccccc1)NC(=O)[C@@H](N)CCCN=C(N)N)C(C)(C)S)[C@@H](C)O | 2.4 |
| CC(C)C[C@H](NC(=O)CNC(=O)CNC(=O)[C@H](Cc1ccccc1)NC(=O)[C@H](Cc1cnc[nH]1)NC(=O)CNC(=O)[C@@H](NC(=O)[C@H](NC(=O)[C@@H](Cc1ccccc1)NC(=O)[C@H](CCCN=C(N)N)NC(=O)[C@@H](N)CCC(N)=O)C(C)(C)S)[C@@H](C)O)C(=O)N[C@@H](Cc1ccc(O)cc1)C(=O)N1CCC[C@H]1C(=O)N[C@H](CS)C(=O)N[C@@H](CC(N)=O)C(=O)NCC(=O)N1CCC[C@H]1C(=O)O | 11.4 |
| CC(C)C[C@H](NC(=O)[C@H]1CCCN1C(=O)CNC(=O)[C@H](Cc1ccccc1)NC(=O)[C@H](Cc1cnc[nH]1)NC(=O)CNC(=O)[C@@H](NC(=O)[C@@H](NC(=O)[C@H](Cc1ccccc1)NC(=O)[C@H](CCCNC(=N)N)NC(=O)[C@@H](N)CCC(N)=O)C(C)(C)S)[C@@H](C)O)C(=O)N[C@@H](Cc1ccc(O)cc1)C(=O)N1CCC[C@H]1C(=O)N[C@@H](CS)C(=O)N[C@@H](CC(N)=O)C(=O)NCC(=O)N1CCC[C@H]1C(=O)O | 1.4 |
| CC(C)C[C@H](NC(=O)CN1CCC[C@@H](NC(=O)[C@H](Cc2ccccc2)NC(=O)[C@H](Cc2cnc[nH]2)NC(=O)CNC(=O)[C@@H](NC(=O)[C@@H](NC(=O)[C@H](Cc2ccccc2)NC(=O)[C@@H](N)CCCN=C(N)N)C(C)C)[C@@H](C)O)C1=O)C(=O)N[C@@H](Cc1ccc(O)cc1)C(=O)N1CCC[C@H]1C(=O)N[C@@H](C)C(=O)O | 38 |
| CC(C)C[C@H](NC(=O)CNC(=O)[C@H]1CCCN1C(=O)[C@H](Cc1ccccc1)NC(=O)[C@H](Cc1cnc[nH]1)NC(=O)CNC(=O)[C@@H](NC(=O)[C@@H](NC(=O)[C@H](Cc1ccccc1)NC(=O)[C@H](CCCN=C(N)N)NC(=O)[C@@H](N)CCC(N)=O)C(C)(C)S)[C@@H](C)O)C(=O)N[C@@H](Cc1ccc(O)cc1)C(=O)N1CCC[C@H]1C(=O)N[C@@H](CS)C(=O)N[C@@H](CC(N)=O)C(=O)NCC(=O)N1CCC[C@H]1C(=O)O | 5 |
| CC(C)C[C@H](NC(=O)[C@H]1CCCN1C(=O)[C@H]1CCCN1C(=O)[C@H](Cc1ccccc1)NC(=O)[C@H](Cc1cnc[nH]1)NC(=O)CNC(=O)[C@@H](NC(=O)[C@@H](NC(=O)[C@H](Cc1ccccc1)NC(=O)[C@H](CCCNC(=N)N)NC(=O)[C@@H](N)CCC(N)=O)C(C)(C)S)[C@@H](C)O)C(=O)N[C@@H](Cc1ccc(O)cc1)C(=O)N1CCC[C@H]1C(=O)N[C@@H](CS)C(=O)N[C@@H](CC(N)=O)C(=O)NCC(=O)N1CCC[C@H]1C(=O)O | 21 |
| CC(C)C[C@H](NC(=O)CNC(=O)[C@@H](CCCN=C(N)N)NC(=O)[C@H](Cc1ccccc1)NC(=O)[C@H](Cc1cnc[nH]1)NC(=O)CNC(=O)[C@@H](NC(=O)[C@@H](NC(=O)[C@H](Cc1ccccc1)NC(=O)[C@H](CCCN=C(N)N)NC(=O)[C@@H](N)CCC(N)=O)C(C)(C)S)[C@@H](C)O)C(=O)N[C@@H](Cc1ccc(O)cc1)C(=O)N1CCC[C@H]1C(=O)N[C@@H](CS)C(=O)N[C@@H](CC(N)=O)C(=O)NCC(=O)N1CCC[C@H]1C(=O)O | 4.1 |
| CC(C)C[C@H](NC(=O)[C@@H](C)NC(=O)[C@@H](Cc1ccccc1)NC(=O)[C@H](Cc1ccccc1)NC(=O)[C@H](Cc1cnc[nH]1)NC(=O)CNC(=O)[C@@H](NC(=O)[C@@H](NC(=O)[C@H](Cc1ccccc1)NC(=O)[C@H](CCCNC(=N)N)NC(=O)[C@@H](N)CCC(N)=O)C(C)(C)S)[C@@H](C)O)C(=O)N[C@@H](Cc1ccc(O)cc1)C(=O)N1CCC[C@H]1C(=O)N[C@@H](CS)C(=O)N[C@@H](CC(N)=O)C(=O)NCC(=O)N1CCC[C@H]1C(=O)O | 4.3 |
| CC(C)C[C@H](NC(=O)CNC(=O)CNC(=O)[C@H](Cc1ccccn1)NC(=O)[C@H](Cc1cnc[nH]1)NC(=O)CNC(=O)[C@@H](NC(=O)[C@@H](NC(=O)[C@H](Cc1ccccc1)NC(=O)[C@H](CCCNC(=N)N)NC(=O)[C@@H](N)CCC(N)=O)C(C)(C)S)[C@@H](C)O)C(=O)N[C@@H](Cc1ccc(O)cc1)C(=O)N1CCC[C@H]1C(=O)N[C@@H](CS)C(=O)N[C@@H](CC(N)=O)C(=O)NCC(=O)N1CCC[C@H]1C(=O)O | 90 |
| CC(C)C[C@H](NC(=O)CNC(=O)CNC(=O)[C@H](Cc1c[nH]c2ccccc12)NC(=O)[C@H](Cc1cnc[nH]1)NC(=O)CNC(=O)[C@@H](NC(=O)[C@@H](NC(=O)[C@H](Cc1ccccc1)NC(=O)[C@H](CCCN=C(N)N)NC(=O)[C@@H](N)CCC(N)=O)C(C)(C)S)[C@@H](C)O)C(=O)N[C@@H](Cc1ccc(O)cc1)C(=O)N1CCC[C@H]1C(=O)N[C@@H](CS)C(=O)N[C@@H](CC(N)=O)C(=O)NCC(=O)N1CCC[C@H]1C(=O)O | 26 |
